For data set [1], the system named is DU-145 prostate cancer cells. Description: Trypan blue exclusion cell viability assay. Type of data set: cell-based, human. Conditions: for EC100: read-out: EC100 values in DU-145 cells, trypan blue exclusion, 72 h, mean ± SEM. The gist of the method:
(§1)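 Seeding 24 h ahead was DU-145 at 6,000 cells/well in DMEM and PC-3 at 6,500 cells/well in RPMI-1640, both with 10% FBS and 1% penicillin/streptomycin. Compounds were added from DMSO stocks (0.2% final DMSO) for 72 h, in quadruplicate. Cells were trypsinized, washed in calcium-free PBS, resuspended in PBS and counted by automated trypan blue exclusion. EC50 came from ≥6 concentrations bracketing a preliminary estimate; 3 independent experiments.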

Data set [2] relates to PC-3 prostate cancer cells. Description: Trypan blue exclusion cell viability assay. Conditions: for EC100: read-out: EC100 values in PC-3 cells, trypan blue exclusion, 72 h, mean ± SEM. In kind it is cell-based, human. The gist of the method: as §1
Data set [3] can be described thus: Trypan blue exclusion cell viability assay on normal cells, 72 h. Particulars: human, HIFF (human infant foreskin fibroblasts). Type of data set: cell-based, human. The gist of the method:
(§2)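 HIFF fibroblasts (infant foreskin, donor-consented) were kept in DMEM with 10% FBS and 1% penicillin/streptomycin at 37°C and 5% CO2, seeded at 6,000 cells/well 24 h ahead. Cells were treated for 72 h at 50 μM or at single lower concentrations (0.2% final DMSO), in quadruplicate. Cells were trypsinized, washed in calcium-free PBS, resuspended in PBS, and viability was scored by automated trypan blue exclusion.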

Data set [4] relates to DU-145 prostate cancer cells. Description: Alamar Blue cell viability assay. Particulars: Homo sapiens, DU-145, read-out: EC50 value in Alamar Blue. Type of data set: cell-based. The essentials: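 DU-145 cells were grown in DMEM with 10% FBS and 1% penicillin/streptomycin at 37°C and 5% CO2, then seeded at 6,000 cells/well 24 h before treatment. Compounds were added from DMSO stocks to 0.2% final DMSO for 72 h, in quadruplicate. After PBS wash, wells got Alamar Blue for 6 h; fluorescence ex 530/em 590 nm. EC50 fitted from ≥6 concentrations.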
Background: The colour change of resazurin is a common sign of viable cells or microbes.

The subject of data set [5] is DU-145 prostate cancer cells. In words: Crystal violet cell viability assay. Type of data set: cell-based, human. Particulars: crystal violet staining, even at non-cytotoxic concentrations. The gist of the method: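 DU-145 cells were seeded at 6,000 cells/well in DMEM/10% FBS 24 h ahead and exposed to compound for 72 h (0.2% final DMSO), in quadruplicate. Cells were fixed in 4% formaldehyde at 4°C for 30 min, washed with MeOH:AcOH 3:1, then 80% MeOH, and stained with 0.1% crystal violet for 1 h at room temperature. Stain was dissolved in 10% AcOH; A570 read against untreated control.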

The test system of another data set is B12 cells. Particulars: 3 h incubation, ref 70 (Liu et al); cited from earlier work.
For data set [6], the system named is HIFF (human infant foreskin fibroblasts) normal cells. In words: Trypan blue exclusion cell viability assay on normal cells, 72 h. In kind it is cell-based. Conditions: 50 μM flavonol, mean ± SEM. The gist of the method:
as §2

[7] abbreviates: Homo sapiens, DU-145, 72 h, read-out: EC50 values in DU-145 cells, trypan blue exclusion, 72 h, mean ± SEM.
[8] abbreviates: Homo sapiens, DU-145, read-out: EC100 - EC50 values in DU-145 cells, difference between EC100 and EC50, mean ± SEM.
The mark [9] stands for this setting: Homo sapiens, PC-3, 72 h, read-out: EC50 values in PC-3 cells, trypan blue exclusion, 72 h, mean ± SEM.
Setting [10] is: read-out: EC100 - EC50 values in PC-3 cells, difference between EC100 and EC50, mean ± SEM.
[11] abbreviates: read-out: EC50 values in DU-145 cells, trypan blue exclusion, 72 h, mean ± SEM.
[12] abbreviates: read-out: EC100 - EC50 values in DU-145 cells, difference between EC100 and EC50, mean ± SEM.
The mark [13] stands for this setting: Homo sapiens, PC-3, read-out: EC100 - EC50 values in PC-3 cells, difference between EC100 and EC50, mean ± SEM.

The structures appear in SMILES notation. Read-outs that look alike come from different tables or passages of the source. Some results are limits rather than exact numbers.

As to `O=c1c(O)c(-c2cccc(-c3ccccc3)c2)oc2cc(O)cc(O)c12` [8c, 2-[(1,1′-Biphenyl)-3-yl]-3,5,7-trihydroxy-4H-chromen-4-one], the concentration for a half-maximal effect (EC50) in data set [1] (setting [7]) stood at 6.33 ± 0.58 µM; in data set [1] (setting [8]) it was 11.7 ± 1.11 µM; in data set [2] (setting [9]) it was 6.35 ± 0.26 µM; in data set [2] (setting [10]), 4.98 ± 1.54 µM. Further, in data set [3], the viability at 72 h, 50 μM is 34.6 ± 2.74%.

Regarding `COc1ccc(-c2oc3cc(O)cc(O)c3c(=O)c2O)cc1` [Kaempferide, reference compound], the concentration for a half-maximal effect (EC50) in data set [1] (setting [7]) is 19.8 µM; in data set [1] (setting [11]), 19.8 ± 0.5 µM; in data set [1] (setting [12]) it was 19.4 ± 2.02 µM; in data set [4], 30.1 µM; in data set [2] (setting [9]) it was 14.9 ± 0.78 µM; in data set [2] (setting [13]) it was 19.3 ± 2.1 µM. The EC100 worked out at 39.2 ± 0.87 µM in data set [1] (Homo sapiens, DU-145, 72 h) and 34.2 ± 1.66 µM in data set [2] (Homo sapiens, PC-3, 72 h). In addition, the “maximum achievable cell viability compared to the control” value in data set [5] is listed as below 50%. Besides, the viability at 72 h, 50 μM in data set [3] was 52.2 ± 1.17%.

For `O=c1c(O)c(-c2ccc(I)cc2)oc2cc(O)cc(O)c12` [5d, 3,5,7-Trihydroxy-2-(4-iodophenyl)-4H-chromen-4-one], the 50% effective concentration (EC50) in data set [1] (setting [7]) amounted to 7.51 ± 0.27 µM; in data set [1] (setting [8]), 2.33 ± 2.05 µM; in data set [2] (setting [9]) it was 4.13 ± 0.16 µM; in data set [2] (setting [10]), 6.21 ± 0.59 µM. The viability at 72 h, 50 μM in data set [3] turned out to be 34.8 ± 0.99%.

`O=C(c1ccccc1)c1ccc(-c2oc3cc(O)cc(O)c3c(=O)c2O)cc1` [5b, 2-(4-Benzoylphenyl)-3,5,7-trihydroxy-4H-chromen-4-one]: the EC50 was 16.6 ± 0.7 µM in data set [1] (setting [7]), 24.4 ± 1.1 µM in data set [1] (setting [8]), 9.97 ± 0.36 µM in data set [2] (setting [9]) and 12.3 ± 0.99 µM in data set [2] (setting [13]). Besides, the EC100 in data set [1] (Homo sapiens, DU-145, 72 h) was 41 ± 2.18 µM; in data set [2] (Homo sapiens, PC-3, 72 h), 22.3 ± 0.91 µM. The compound further yielded a viability at 72 h, 50 μM in data set [3] of 32.3 ± 2.92%.

`O=C(c1ccccc1)c1cccc(-c2oc3cc(O)cc(O)c3c(=O)c2O)c1` [5a, 2-(3-Benzoylphenyl)-3,5,7-trihydroxy-4H-chromen-4-one]: the concentration giving a half-maximal response (EC50) was 14.8 ± 0.71 µM in data set [1] (setting [7]), 5.62 ± 5.5 µM in data set [1] (setting [8]), 9.31 ± 0.58 µM in data set [2] (setting [9]) and 8.55 ± 2.06 µM in data set [2] (setting [10]). The compound further had a viability at 72 h, 50 μM in data set [3] of 34.8 ± 0.2%.

With `O=c1c(-c2ccc(O)cc2)coc2cc(O)cc(O)c12` [genistein], the “MTT reduced more than the control” value with B12 cells is on record as 60%.

On to `O=c1c(O)c(-c2ccc(O)cc2)oc2cc(O)cc(O)c12` [Kaempferol, reference compound], for which the concentration for a half-maximal effect (EC50) in data set [1] (setting [7]) came out at 38.4 ± 1.94 µM; in data set [1] (setting [12]), 36 ± 2.02 µM; in data set [2] (setting [9]) it was 33.3 ± 2.96 µM; in data set [2] (setting [13]), 24.3 ± 4.63 µM. The EC100 in data set [1] (Homo sapiens, DU-145, 72 h) amounted to 74.4 ± 0.83 µM; in data set [2] (Homo sapiens, PC-3, 72 h), 57.6 ± 6.4 µM. The same compound had a viability at 72 h, 50 μM in data set [3] of 73.8 ± 1.38%.

On to `O=c1c(O)c(-c2cccc(I)c2)oc2cc(O)cc(O)c12` [5c, 3,5,7-Trihydroxy-2-(3-iodophenyl)-4H-chromen-4-one], for which the EC50 amounted to 14.5 ± 1.02 µM in data set [1] (setting [7]), 10.1 ± 0.84 µM in data set [1] (setting [8]), 10.5 ± 0.72 µM in data set [2] (setting [9]) and 9 ± 1.06 µM in data set [2] (setting [10]). In data set [3], this compound displayed a viability at 72 h, 50 μM of 46.8 ± 2.48%.

For `O=c1c(O)c(-c2ccccc2)oc2cc(O)cc(O)c12` [5f, Galangin, reference compound], the 50% effective concentration (EC50) in data set [1] (setting [7]) was found to be 25.9 ± 0.59 µM; in data set [1] (setting [12]), 20.5 ± 0.46 µM; in data set [2] (setting [9]), 17.1 ± 1.29 µM; in data set [2] (setting [13]), 26.8 ± 5.31 µM. The EC100 in data set [1] (Homo sapiens, DU-145, 72 h) worked out at 46.4 ± 3.92 µM; in data set [2] (Homo sapiens, PC-3, 72 h), 43.9 ± 4.14 µM. In data set [3], this compound showed a viability at 72 h, 50 μM of 48 ± 1.38%.

Regarding `O=c1c(O)c(-c2ccc(O)c(O)c2)oc2cc(O)cc(O)c12` [Quercetin, reference compound], the half-maximal effective concentration (EC50) in data set [1] (setting [7]) came out at 39.1 µM; in data set [1] (setting [11]) it was 39.1 ± 2.87 µM; in data set [1] (setting [12]), 46.3 ± 8.55 µM; in data set [4], 55.1 µM; in data set [2] (setting [9]), 32.9 µM; in data set [2] (read-out: EC50 values in PC-3 cells, trypan blue exclusion, 72 h, mean ± SEM), 32.9 ± 4.1 µM. The half-maximal effective concentration (EC50) in data set [2] (setting [10]) was determined as 44.3 ± 4.29 µM. For the same compound, the EC100 in data set [1] (Homo sapiens, DU-145, 72 h) is 85.4 ± 6.11 µM; in data set [2] (Homo sapiens, PC-3, 72 h), 77.1 ± 3.4 µM. For the same compound, the viability at 72 h, 50 μM in data set [3] came to 84.5 ± 2.21%. The “% Viability of HIFF (50 μM)” value in data set [6] is “least inhibitory”.

With `O=c1c(O)c(-c2ccc(-c3ccccc3)cc2)oc2cc(O)cc(O)c12` [8d, 2-[(1,1′-Biphenyl)-4-yl]-3,5,7-trihydroxy-4H-chromen-4-one], the EC50 is 5.57 ± 0.6 µM in data set [1] (setting [7]), 6.86 ± 0.18 µM in data set [1] (setting [8]), 5.4 ± 0.63 µM in data set [2] (setting [9]) and 3.35 ± 0.93 µM in data set [2] (setting [10]). In data set [3], this compound gave a viability at 72 h, 50 μM of 34.4 ± 3.67%.

Turning to `Cc1ccc(-c2oc3cc(O)cc(O)c3c(=O)c2O)cc1` [5e, 3,5,7-Trihydroxy-2-(p-tolyl)-4H-chromen-4-one], the 50% effective concentration (EC50) in data set [1] (setting [7]) was determined as 14.3 ± 0.53 µM; in data set [1] (setting [12]), 9.45 ± 1.89 µM; in data set [2] (setting [9]), 9.89 ± 1.24 µM; in data set [2] (setting [13]), 10.5 ± 3.29 µM. In addition, in data set [3], the viability at 72 h, 50 μM came to 37.5 ± 2.27%.

The EC50 is the concentration needed to bring the measured effect to its halfway point. As usually defined, the viability is a per cent measure of how many cells are alive, often set against a control. Read a low viability as a greater loss of cells.

These data come from publication PMC4091967 (International Journal of Oncology, 2014).
